PubChem BioAssay AID602285 (Broad Institute, 2012)
Active and inactive are the calls of the source.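 Rule for the calls: active = AC50 at or below twice the top valid dose for that sample, with falling signal; inconclusive = flat curve with inhibition of 30 to 70%, or poor fit; inactive = activity in the wrong direction, plus the rest.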

Target: Scavenger receptor class B member 1 (Mus musculus) (UniProt Q61009)
Assay: inhibitors of HDL uptake via mouse SR-BI, dose response, ldlA[mSR-BI] CHO cells, fluorescence plate reader, dry powder, set 8 (AID 602285)
Conditions: DiI-HDL uptake fluorescence, 3 h
Method in brief: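 Assay system: ldlA[mSR-BI] cells, LDL receptor-deficient CHO line overexpressing murine SR-BI; Buffer or medium: Ham's F12, fatty acid-free BSA, HEPES pH 7.4; Dosing: pin-transferred compound series; Times: 3 h uptake at 37 °C; Measured by: bottom-read DiI fluorescence after PBS washes, excitation 550 nm, emission 595 nm; Controls: DMSO as neutral control, BLT-1 as inhibitor control.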

Scavenger receptor class B member 1 (Mus musculus), sequence (Q61009 whole entry, looked up): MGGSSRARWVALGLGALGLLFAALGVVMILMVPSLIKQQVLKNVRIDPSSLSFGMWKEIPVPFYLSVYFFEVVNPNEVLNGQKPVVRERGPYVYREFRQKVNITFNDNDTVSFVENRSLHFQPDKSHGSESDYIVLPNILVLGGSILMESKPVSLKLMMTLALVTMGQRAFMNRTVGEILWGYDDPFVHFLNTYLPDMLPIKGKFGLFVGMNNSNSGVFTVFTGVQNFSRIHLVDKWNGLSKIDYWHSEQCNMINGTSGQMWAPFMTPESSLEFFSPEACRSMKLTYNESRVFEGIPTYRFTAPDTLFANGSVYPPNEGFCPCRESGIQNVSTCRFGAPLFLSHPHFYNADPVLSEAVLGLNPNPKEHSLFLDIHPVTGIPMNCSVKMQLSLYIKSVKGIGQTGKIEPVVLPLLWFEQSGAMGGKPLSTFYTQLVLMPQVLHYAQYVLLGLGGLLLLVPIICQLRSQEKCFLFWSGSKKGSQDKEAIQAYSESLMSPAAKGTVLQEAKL

SMILES | AC50 | other results
C[C@@H]1CN([C@H](C)CO)C(=O)c2cc(NC(=O)Cc3cn(C)c4ccccc34)ccc2O[C@H]1CN(C)S(=O)(=O)c1ccc(Cl)cc1 | 0.174 µM | 
COc1ccc(CN(C)C[C@@H]2Oc3ccc(NC(=O)Cc4cn(C)c5ccccc45)cc3C(=O)N([C@H](C)CO)C[C@H]2C)cc1 | 2.55 µM | 
C[C@@H]1CN([C@H](C)CO)C(=O)c2cc(NC(=O)Cc3cn(C)c4ccccc34)ccc2O[C@H]1CN(C)C(=O)Nc1ccc(C(F)(F)F)cc1 | 2.18 µM | 
Cc1ccccc1-c1ccc2c(c1)O[C@H](CN(C)C(=O)Nc1ccc(F)cc1)[C@H](C)CN([C@H](C)CO)S2(=O)=O |  | activity change, negative = inhibition (at 35 µM (top of the series)): inactive
C[C@@H]1CN([C@H](C)CO)C(=O)c2cc(NC(=O)Cc3cn(C)c4ccccc34)ccc2O[C@H]1CN(C)C(=O)Nc1cccc2ccccc12 | 8.3 µM | 
C[C@@H]1CN([C@@H](C)CO)C(=O)c2cc(NC(=O)Cc3cn(C)c4ccccc34)ccc2O[C@@H]1CN(C)S(=O)(=O)c1ccc(Cl)cc1 | 10 µM | 
C[C@@H]1CN([C@H](C)CO)C(=O)c2cc(NS(=O)(=O)c3cccs3)ccc2O[C@H]1CN(C)S(=O)(=O)c1ccc(Cl)cc1 | 3.77 µM | 
Cc1noc(C)c1NC(=O)Nc1ccc2c(c1)C(=O)N([C@H](C)CO)C[C@@H](C)[C@H](CN(C)S(=O)(=O)c1ccc(Cl)cc1)O2 | 7.1 µM | 
C[C@@H]1CN([C@H](C)CO)C(=O)c2cc(NS(=O)(=O)c3ccccc3)ccc2O[C@H]1CN(C)S(=O)(=O)c1ccc(Cl)cc1 | 3.16 µM | 
C[C@@H]1CN([C@H](C)CO)C(=O)c2cc(NC(=O)Cc3cn(C)c4ccccc34)ccc2O[C@@H]1CN(C)S(=O)(=O)c1ccc(Cl)cc1 | 11.5 µM | 
C[C@@H]1CN([C@H](C)CO)C(=O)c2cc(NC(=O)Cc3cn(C)c4ccccc34)ccc2O[C@H]1CN(C)S(=O)(=O)c1ccc(F)cc1 | 1.11 µM | 
C[C@@H]1CN([C@H](C)CO)C(=O)c2cc(NC(=O)C3CC3)ccc2O[C@H]1CN(C)S(=O)(=O)c1ccc(Cl)cc1 | 2.06 µM | 
C[C@@H]1CN([C@H](C)CO)C(=O)c2cc(NC(=O)Cc3cn(C)c4ccccc34)ccc2O[C@H]1CN(C)Cc1ccc(C(F)(F)F)cc1 | 0.653 µM | 
C[C@@H]1CN([C@H](C)CO)C(=O)c2cc(NC(=O)Cc3cn(C)c4ccccc34)ccc2O[C@H]1CN(C)C(=O)Nc1ccc2c(c1)OCO2 | 4.6 µM | 
C[C@@H]1CN([C@H](C)CO)C(=O)c2cc(NC(=O)Cc3cn(C)c4ccccc34)ccc2O[C@H]1CN(C)CC1CCCCC1 | 9.24 µM | 
C[C@@H]1CN([C@@H](C)CO)C(=O)c2cc(NC(=O)Cc3cn(C)c4ccccc34)ccc2O[C@H]1CN(C)S(=O)(=O)c1ccc(Cl)cc1 | 0.912 µM | 
C[C@@H]1CN([C@H](C)CO)C(=O)c2cc(NC(=O)Cc3cn(C)c4ccccc34)ccc2O[C@H]1CN(C)Cc1ccccc1 | 1.55 µM | 
C[C@@H]1CN([C@H](C)CO)C(=O)c2cc(NC(=O)Cc3cn(C)c4ccccc34)ccc2O[C@H]1CN(C)Cc1ccc(Cl)c(Cl)c1 |  | activity change, negative = inhibition (at 11 µM (top of the series)): inactive
C[C@H]1CN([C@@H](C)CO)C(=O)c2cc(NC(=O)Cc3cn(C)c4ccccc34)ccc2O[C@H]1CN(C)S(=O)(=O)c1ccc(Cl)cc1 | 12.3 µM | 
C[C@@H]1CN([C@H](C)CO)C(=O)c2cc(NC(=O)Cn3cnnn3)ccc2O[C@H]1CN(C)S(=O)(=O)c1ccc(Cl)cc1 | 10.3 µM | 
C[C@H]1CN([C@@H](C)CO)C(=O)c2cc(NC(=O)Cc3cn(C)c4ccccc34)ccc2O[C@@H]1CN(C)S(=O)(=O)c1ccc(Cl)cc1 | 17.4 µM | 
C[C@@H]1CN([C@H](C)CO)C(=O)c2cc(NC(=O)Nc3ccccc3)ccc2O[C@H]1CN(C)S(=O)(=O)c1ccc(Cl)cc1 |  | activity change, negative = inhibition (at 35 µM (top of the series)): inactive
C[C@@H]1CN([C@H](C)CO)C(=O)c2cc(NC(=O)Cc3cn(C)c4ccccc34)ccc2O[C@H]1CN(C)S(=O)(=O)c1cn(C)cn1 | 6.39 µM | 
C[C@@H]1CN([C@H](C)CO)C(=O)c2cc(NC(=O)Cc3cn(C)c4ccccc34)ccc2O[C@H]1CN(C)S(=O)(=O)c1ccccc1 | 0.215 µM | 
C[C@@H]1CN([C@H](C)CO)C(=O)c2cc(NC(=O)C3CCCCC3)ccc2O[C@H]1CN(C)S(=O)(=O)c1ccc(Cl)cc1 | 0.0304 µM | 
C[C@@H]1CN([C@H](C)CO)C(=O)c2cc(NS(=O)(=O)c3ccc(F)cc3)ccc2O[C@H]1CN(C)S(=O)(=O)c1ccc(Cl)cc1 | 13.7 µM | 
COc1ccc(S(=O)(=O)N(C)C[C@@H]2Oc3ccc(NC(=O)Cc4cn(C)c5ccccc45)cc3C(=O)N([C@H](C)CO)C[C@H]2C)cc1 | 2.01 µM | 
Cc1noc(C)c1S(=O)(=O)Nc1ccc2c(c1)C(=O)N([C@H](C)CO)C[C@@H](C)[C@H](CN(C)S(=O)(=O)c1ccc(Cl)cc1)O2 | 0.297 µM | 
